The values that follow come from ChEMBL document CHEMBL1126691, “Application of the hypersurface iterative projection method to bicyclic pyrazolidinone antibacterial agents” (1993).

Where only a bound is given, the exact number is not on record here.

The test system of the assay is Pseudomonas. In words: Minimum inhibitory concentration against Pseudomonas species. The format is functional. A digest of the protocol:
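MIC in µg/mL, determined by the 2-fold serial agar dilution method. These readings were excluded from the geometric-mean MIC used for the QSAR analysis.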
As a reminder, the MIC is the lowest concentration that inhibits growth of the organism. Higher therefore signals weaker potency. Turning to `CO/N=C(\C(=O)NC1CN2CC(S(C)(=O)=O)=C(C(=O)O)N2C1=O)c1csc(N)n1` (stereo unspecified), the MIC was over 128 µg/mL.
Then `CO/N=C(\C(=O)N[C@H]1CN2CC(C#N)=C(C(=O)O)N2C1=O)c1csc(N)n1`, with over 128 µg/mL.
Under `CO/N=C(\C(=O)N[C@H]1CN2CC(C(=O)OCc3ccccc3)=C(C(=O)O)N2C1=O)c1csc(N)n1` stands over 128 µg/mL.
Then `CO/N=C(\C(=O)N[C@H]1CN2CC(S(=O)(=O)c3ccccc3)=C(C(=O)O)N2C1=O)c1csc(N)n1`, with over 128 µg/mL; and `CO/N=C(\C(=O)N[C@H]1CN2CC(NC(=O)OC)=C(C(=O)O)N2C1=O)c1csc(N)n1`, with over 128 µg/mL.
`CO/N=C(\C(=O)N[C@H]1CN2CC(S(=O)(=O)N(C)C)=C(C(=O)O)N2C1=O)c1csc(N)n1` came in with an MIC of over 128 µg/mL.
Under `CO/N=C(\C(=O)N[C@H]1CN2CC(C(=O)c3ccccc3)=C(C(=O)O)N2C1=O)c1csc(N)n1` stands over 128 µg/mL; under `CO/N=C(\C(=O)N[C@H]1CN2CC(C(C)=O)=C(C(=O)O)N2C1=O)c1csc(N)n1`, over 128 µg/mL; under `CO/N=C(\C(=O)N[C@H]1CN2CC=C(C(=O)O)N2C1=O)c1csc(N)n1`, over 128 µg/mL.
Then `CO/N=C(\C(=O)N[C@H]1CN2CC(c3cccs3)=C(C(=O)O)N2C1=O)c1csc(N)n1`, with over 128 µg/mL; and `CO/N=C(\C(=O)N[C@H]1CN2CC(C(=O)CF)=C(C(=O)O)N2C1=O)c1csc(N)n1`, with over 128 µg/mL.
Then `CO/N=C(\C(=O)N[C@H]1CN2CC(SC)=C(C(=O)O)N2C1=O)c1csc(N)n1`, with over 128 µg/mL.
The compound `CCOP(=O)(OCC)C1=C(C(=O)O)N2C(=O)[C@@H](NC(=O)/C(=N\OC)c3csc(N)n3)CN2C1` had an MIC of over 128 µg/mL.
Take `CO/N=C(\C(=O)N[C@H]1CN2CC(C(=O)O)=C(C(=O)O)N2C1=O)c1csc(N)n1`: the MIC was over 128 µg/mL.
Compound `CO/N=C(\C(=O)N[C@H]1CN2CC(C(F)(F)F)=C(C(=O)O)N2C1=O)c1csc(N)n1` gave a minimal inhibitory concentration (MIC) of over 128 µg/mL.
Under `CO/N=C(\C(=O)N[C@H]1CN2CC(Sc3nnnn3C)=C(C(=O)O)N2C1=O)c1csc(N)n1` stands over 128 µg/mL; under `CO/N=C(\C(=O)N[C@H]1CN2CC(C(=O)Nc3ccccc3)=C(C(=O)O)N2C1=O)c1csc(N)n1`, over 128 µg/mL.
Then `CO/N=C(\C(=O)N[C@H]1CN2CC(S(=O)(=O)CCNC(C)=O)=C(C(=O)O)N2C1=O)c1csc(N)n1`, with over 128 µg/mL.
The compound `CO/N=C(\C(=O)N[C@H]1CN2CC(c3ccccn3)=C(C(=O)O)N2C1=O)c1csc(N)n1` displayed an MIC of over 128 µg/mL.
Under `CO/N=C(\C(=O)N[C@H]1CN2CC(P(=O)(OC)OC)=C(C(=O)O)N2C1=O)c1csc(N)n1` stands over 128 µg/mL; under `CCS(=O)(=O)C1=C(C(=O)O)N2C(=O)[C@@H](NC(=O)/C(=N\OC)c3csc(N)n3)CN2C1`, over 128 µg/mL; under `CO/N=C(\C(=O)N[C@H]1CN2CC(c3ccccc3)=C(C(=O)O)N2C1=O)c1csc(N)n1`, over 128 µg/mL.
Under `CCOC(=O)C1=C(C(=O)O)N2C(=O)[C@@H](NC(=O)/C(=N\OC)c3csc(N)n3)CN2C1` stands over 128 µg/mL.
The compound `CCC(=O)C1=C(C(=O)O)N2C(=O)[C@@H](NC(=O)/C(=N\OC)c3csc(N)n3)CN2C1` yielded a minimum inhibitory concentration (MIC) of over 128 µg/mL.
Under `CCCOC(=O)C1=C(C(=O)O)N2C(=O)[C@@H](NC(=O)/C(=N\OC)c3csc(N)n3)CN2C1` stands over 128 µg/mL; under `CO/N=C(\C(=O)N[C@H]1CN2CC(S(=O)(=O)c3c(C)noc3C)=C(C(=O)O)N2C1=O)c1csc(N)n1`, over 128 µg/mL; under `CNC(=O)C1=C(C(=O)O)N2C(=O)[C@@H](NC(=O)/C(=N\OC)c3csc(N)n3)CN2C1`, over 128 µg/mL.
Under `CO/N=C(\C(=O)N[C@H]1CN2CC(Sc3nnc(C)s3)=C(C(=O)O)N2C1=O)c1csc(N)n1` stands over 128 µg/mL.
Under `C=CCO/N=C/C1=C(C(=O)O)N2C(=O)[C@@H](NC(=O)/C(=N\OC)c3csc(N)n3)CN2C1` stands over 128 µg/mL.
With `CO/N=C(\C(=O)N[C@H]1CN2CC(/C=N/OC)=C(C(=O)O)N2C1=O)c1csc(N)n1`, the MIC was over 128 µg/mL.
Under `CO/N=C(\C(=O)N[C@H]1CN2CC(C(=O)C(F)(F)F)=C(C(=O)O)N2C1=O)c1csc(N)n1` stands over 128 µg/mL.
Compound `CO/N=C(\C(=O)N[C@H]1CN2CC(c3ccncc3)=C(C(=O)O)N2C1=O)c1csc(N)n1` came in with an MIC of over 128 µg/mL.
Then `CO/N=C(\C(=O)N[C@H]1CN2CC(C(=O)OC)=C(C(=O)O)N2C1=O)c1csc(N)n1`, with over 128 µg/mL; and `C=CC1=C(C(=O)O)N2C(=O)[C@@H](NC(=O)/C(=N\OC)c3csc(N)n3)CN2C1`, with over 128 µg/mL.
Under `CO/N=C(\C(=O)N[C@H]1CN2CC(/C=N/OCCc3ccccc3)=C(C(=O)O)N2C1=O)c1csc(N)n1` stands over 128 µg/mL.
Then `CO/N=C(\C(=O)N[C@H]1CN2CC(COC(C)=O)=C(C(=O)O)N2C1=O)c1csc(N)n1`, with over 128 µg/mL.
